Data on one compound can be found in ChEMBL document CHEMBL3769383, “Cefsulodin Inspired Potent and Selective Inhibitors of mPTPB, a Virulent Phosphatase from Mycobacterium tuberculosis” (ACS Med Chem Lett, 2015).

One may read the IC50 as the concentration at which inhibition is half-maximal. The low end stands for greater potency in that assay, the high end for weaker potency in that assay.

Experiment [1] has as its target Receptor-type tyrosine-protein phosphatase S (Homo sapiens) (UniProt Q13332). Put plainly: Inhibition of PTPsigma (unknown origin) using pNPP as substrate at 200 uM after 5 mins by spectrophotometry. Summed up: (§1)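 Single-point screen: the test compound is present at 200 μM in the assay (a compound concentration, not a substrate level). The read-out is phosphatase-catalysed hydrolysis of para-nitrophenyl phosphate.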

Experiment [2] can be described thus: Selectivity ratio of IC50 for Meg2 (unknown origin) to IC50 for Mycobacterium tuberculosis PTPB.
The nature of experiment [3]: Selectivity ratio of IC50 for PTPalpha (unknown origin) to IC50 for Mycobacterium tuberculosis PTPB. The method in brief: (§2)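 Each phosphatase in the 25-enzyme panel was tested for inhibition at 200 μM compound. The mPTPB IC50 was determined against mPTPB-catalysed hydrolysis of para-nitrophenyl phosphate. The ratio is the panel-enzyme IC50 divided by the mPTPB IC50.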

Experiment [4] in a line: Selectivity ratio of IC50 for CDC14A (unknown origin) to IC50 for Mycobacterium tuberculosis PTPB.
For experiment [5], the target named is Receptor-type tyrosine-protein phosphatase beta (Homo sapiens) (UniProt P23467). Put plainly: Inhibition of PTPbeta (unknown origin) using pNPP as substrate at 200 uM after 5 mins by spectrophotometry. The method in brief: as §1
Sequence of Receptor-type tyrosine-protein phosphatase beta (Homo sapiens) (P23467 23-1997 limits assumed): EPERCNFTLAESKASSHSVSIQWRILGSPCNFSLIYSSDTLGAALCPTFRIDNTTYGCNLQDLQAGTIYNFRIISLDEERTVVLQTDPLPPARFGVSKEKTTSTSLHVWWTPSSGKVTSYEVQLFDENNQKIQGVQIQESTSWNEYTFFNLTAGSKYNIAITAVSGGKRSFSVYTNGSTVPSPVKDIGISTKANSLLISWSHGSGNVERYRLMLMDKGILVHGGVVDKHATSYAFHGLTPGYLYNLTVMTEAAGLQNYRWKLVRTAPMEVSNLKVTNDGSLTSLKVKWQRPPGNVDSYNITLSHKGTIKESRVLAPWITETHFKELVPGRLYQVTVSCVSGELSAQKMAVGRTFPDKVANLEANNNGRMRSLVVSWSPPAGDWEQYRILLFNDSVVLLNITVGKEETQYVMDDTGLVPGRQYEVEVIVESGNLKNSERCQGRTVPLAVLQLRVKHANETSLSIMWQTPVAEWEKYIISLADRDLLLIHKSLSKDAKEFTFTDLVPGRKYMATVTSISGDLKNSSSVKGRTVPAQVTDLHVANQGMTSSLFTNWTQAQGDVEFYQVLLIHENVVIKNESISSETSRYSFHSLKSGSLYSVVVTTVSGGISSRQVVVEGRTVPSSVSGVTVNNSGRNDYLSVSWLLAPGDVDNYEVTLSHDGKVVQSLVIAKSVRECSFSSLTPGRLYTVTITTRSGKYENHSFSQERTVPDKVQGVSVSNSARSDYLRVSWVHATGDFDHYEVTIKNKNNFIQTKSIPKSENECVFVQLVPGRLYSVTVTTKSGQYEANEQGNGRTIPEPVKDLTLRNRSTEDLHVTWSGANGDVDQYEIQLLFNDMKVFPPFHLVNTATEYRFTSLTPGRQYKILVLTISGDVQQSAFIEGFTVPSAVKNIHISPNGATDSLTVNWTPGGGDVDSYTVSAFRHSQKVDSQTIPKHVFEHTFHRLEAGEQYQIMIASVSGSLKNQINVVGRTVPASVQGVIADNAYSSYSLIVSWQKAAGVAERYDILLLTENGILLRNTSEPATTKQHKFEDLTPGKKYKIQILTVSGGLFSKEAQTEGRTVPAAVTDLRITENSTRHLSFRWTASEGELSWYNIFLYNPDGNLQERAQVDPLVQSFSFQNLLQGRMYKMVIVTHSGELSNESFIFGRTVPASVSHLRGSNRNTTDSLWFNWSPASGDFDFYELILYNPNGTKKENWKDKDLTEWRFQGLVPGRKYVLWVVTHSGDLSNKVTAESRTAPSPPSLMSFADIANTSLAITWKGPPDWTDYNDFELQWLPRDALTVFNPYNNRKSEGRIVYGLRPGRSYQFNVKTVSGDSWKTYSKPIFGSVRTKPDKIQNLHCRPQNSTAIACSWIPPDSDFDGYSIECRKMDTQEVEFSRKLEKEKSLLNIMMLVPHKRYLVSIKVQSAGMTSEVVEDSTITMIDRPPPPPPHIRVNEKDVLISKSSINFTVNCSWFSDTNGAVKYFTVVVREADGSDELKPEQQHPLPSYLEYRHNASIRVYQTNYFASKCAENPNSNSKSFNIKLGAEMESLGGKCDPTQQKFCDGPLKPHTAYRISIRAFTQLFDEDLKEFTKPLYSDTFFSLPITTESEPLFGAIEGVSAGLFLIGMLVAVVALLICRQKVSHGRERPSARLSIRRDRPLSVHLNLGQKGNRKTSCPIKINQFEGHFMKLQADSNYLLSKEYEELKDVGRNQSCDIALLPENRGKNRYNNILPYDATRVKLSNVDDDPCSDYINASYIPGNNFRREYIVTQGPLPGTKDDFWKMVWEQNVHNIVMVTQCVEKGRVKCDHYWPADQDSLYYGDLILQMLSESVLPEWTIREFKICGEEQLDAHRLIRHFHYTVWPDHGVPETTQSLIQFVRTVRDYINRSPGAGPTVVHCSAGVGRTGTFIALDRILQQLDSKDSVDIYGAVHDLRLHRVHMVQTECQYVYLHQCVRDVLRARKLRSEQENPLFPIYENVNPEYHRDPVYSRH
Experiment [6] has as its target RAC-alpha serine/threonine-protein kinase (Mus musculus) (UniProt P31750). Kind of experiment: Effect on Akt phosphorylation in mouse RAW264.7 cells transfected with empty vector at 10 to 40 nM pre-treated for 1 hrs followed by stimulation with IFNgamma for 1 hr by Western blotting method. The class given is cell-based. A general note: A western blot detects proteins with antibodies after separation by electrophoresis.

Experiment [7] in a line: Selectivity ratio of IC50 for PTPH1 (unknown origin) to IC50 for Mycobacterium tuberculosis PTPB. Summed up: as §2
Experiment [8] is described as follows: Selectivity ratio of IC50 for CD45 (unknown origin) to IC50 for Mycobacterium tuberculosis PTPB.
Experiment [9] is described as follows: Selectivity ratio of IC50 for PTPgamma (unknown origin) to IC50 for Mycobacterium tuberculosis PTPB. Summed up:
as §2

Experiment [10] can be described thus: Selectivity ratio of IC50 for FAP1 (unknown origin) to IC50 for Mycobacterium tuberculosis PTPB.
Experiment [11] has as its target Low molecular weight protein-tyrosine phosphatase A (Mycobacterium tuberculosis) (UniProt P9WIA1). Kind of experiment: Inhibition of Mycobacterium tuberculosis PTPA expressed in Escherichia coli using pNPP as substrate at 200 uM after 5 mins by spectrophotometry. The method in brief: as §1
Experiment [12] concerns the target Dual specificity protein phosphatase 3 (Homo sapiens) (UniProt P51452). Kind of experiment: Inhibition of VHR (unknown origin) using pNPP as substrate at 200 uM after 5 mins by spectrophotometry. The method in brief:
as §1

Experiment [13] can be described thus: Selectivity ratio of IC50 for LAR (unknown origin) to IC50 for Mycobacterium tuberculosis PTPB.
The target in experiment [14] is Receptor-type tyrosine-protein phosphatase mu (Homo sapiens) (UniProt P28827). Put plainly: Inhibition of PTPmu (unknown origin) using pNPP as substrate at 200 uM after 5 mins by spectrophotometry. The method in brief:
as §1

Experiment [15] has as its target Tyrosine-protein phosphatase non-receptor type 9 (Homo sapiens) (UniProt P43378). Put plainly: Inhibition of Meg2 (unknown origin) using pNPP as substrate at 200 uM after 5 mins by spectrophotometry. The method in brief:
as §1

Experiment [16] is described as follows: Selectivity ratio of IC50 for PTPsigma (unknown origin) to IC50 for Mycobacterium tuberculosis PTPB. The method in brief: as §2
The next experiment has as its system RAW264.7. Kind of experiment: Inhibition of Mycobacterium tuberculosis PTPB transfected in mouse RAW264.7 cells decrease in Akt phosphorylation pre-treated for 1 hrs followed by stimulation with IFNgamma for 1 hr by Western blotting method. The class given is cell-based.
Experiment [17] has as its target Tyrosine-protein phosphatase non-receptor type 2 (Homo sapiens) (UniProt P17706). Kind of experiment: Inhibition of TC-PTP (unknown origin) using pNPP as substrate at 200 uM after 5 mins by spectrophotometry. Summed up:
as §1

Experiment [18] in a line: Inhibition of Mycobacterium tuberculosis PTPB expressed in Escherichia coli BL21/DE3 cells using pNPP as substrate after 5 mins by spectrophotometry.
Experiment [19] addresses Receptor-type tyrosine-protein phosphatase alpha (Homo sapiens) (UniProt P18433). Kind of experiment: Inhibition of PTPalpha (unknown origin) using pNPP as substrate at 200 uM after 5 mins by spectrophotometry. Summed up: as §1
The next experiment has as its target Laforin (Homo sapiens) (UniProt O95278). Put plainly: Inhibition of Laforin (unknown origin) using pNPP as substrate at 200 uM after 5 mins by spectrophotometry. Summed up: as §1
The target of experiment [20] is Tyrosine-protein phosphatase non-receptor type 3 (Homo sapiens) (UniProt P26045). Kind of experiment: Inhibition of PTPH1 (unknown origin) using pNPP as substrate at 200 uM after 5 mins by spectrophotometry. The method in brief: as §1
The target of experiment [21] is Tyrosine-protein phosphatase non-receptor type 13 (Homo sapiens) (UniProt Q12923). Put plainly: Inhibition of FAP1 (unknown origin) expressed in Escherichia coli using pNPP as substrate at 200 uM after 5 mins by spectrophotometry. Summed up:
as §1

Activity calls are given as the source filed them. The rule behind the calls is not given here.

Sequence of Laforin (Homo sapiens) (O95278 whole entry): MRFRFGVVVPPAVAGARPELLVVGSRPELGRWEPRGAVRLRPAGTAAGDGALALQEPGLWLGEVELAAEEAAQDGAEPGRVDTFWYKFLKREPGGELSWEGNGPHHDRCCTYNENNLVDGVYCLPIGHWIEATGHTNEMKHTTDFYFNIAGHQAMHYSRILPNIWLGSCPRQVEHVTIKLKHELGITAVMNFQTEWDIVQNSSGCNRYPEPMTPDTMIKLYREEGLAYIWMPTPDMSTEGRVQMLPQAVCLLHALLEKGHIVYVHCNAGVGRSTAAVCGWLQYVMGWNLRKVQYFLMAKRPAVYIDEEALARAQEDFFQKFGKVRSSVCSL
Sequence of Receptor-type tyrosine-protein phosphatase alpha (Homo sapiens) (P18433 20-802 limits assumed): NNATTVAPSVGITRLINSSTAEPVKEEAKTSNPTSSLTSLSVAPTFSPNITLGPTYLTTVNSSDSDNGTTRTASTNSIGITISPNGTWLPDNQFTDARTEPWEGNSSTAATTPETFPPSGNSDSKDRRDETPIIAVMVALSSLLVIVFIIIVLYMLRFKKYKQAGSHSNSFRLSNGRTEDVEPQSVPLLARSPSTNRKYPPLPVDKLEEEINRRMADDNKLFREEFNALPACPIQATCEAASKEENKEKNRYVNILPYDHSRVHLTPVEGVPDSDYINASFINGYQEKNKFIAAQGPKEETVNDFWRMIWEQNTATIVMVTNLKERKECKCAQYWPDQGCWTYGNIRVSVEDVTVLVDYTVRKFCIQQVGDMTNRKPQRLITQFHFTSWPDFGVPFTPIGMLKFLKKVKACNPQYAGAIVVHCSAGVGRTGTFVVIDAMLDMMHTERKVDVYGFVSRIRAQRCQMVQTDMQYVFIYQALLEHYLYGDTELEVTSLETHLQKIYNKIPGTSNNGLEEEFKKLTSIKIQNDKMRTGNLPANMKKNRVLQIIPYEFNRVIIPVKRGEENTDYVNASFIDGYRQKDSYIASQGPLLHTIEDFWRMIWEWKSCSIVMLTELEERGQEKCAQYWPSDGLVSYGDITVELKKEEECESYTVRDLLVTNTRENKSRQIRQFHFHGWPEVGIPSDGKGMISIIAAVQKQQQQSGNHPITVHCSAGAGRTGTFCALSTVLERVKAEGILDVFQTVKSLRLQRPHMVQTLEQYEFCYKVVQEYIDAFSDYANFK
Sequence of Tyrosine-protein phosphatase non-receptor type 9 (Homo sapiens) (P43378 whole entry): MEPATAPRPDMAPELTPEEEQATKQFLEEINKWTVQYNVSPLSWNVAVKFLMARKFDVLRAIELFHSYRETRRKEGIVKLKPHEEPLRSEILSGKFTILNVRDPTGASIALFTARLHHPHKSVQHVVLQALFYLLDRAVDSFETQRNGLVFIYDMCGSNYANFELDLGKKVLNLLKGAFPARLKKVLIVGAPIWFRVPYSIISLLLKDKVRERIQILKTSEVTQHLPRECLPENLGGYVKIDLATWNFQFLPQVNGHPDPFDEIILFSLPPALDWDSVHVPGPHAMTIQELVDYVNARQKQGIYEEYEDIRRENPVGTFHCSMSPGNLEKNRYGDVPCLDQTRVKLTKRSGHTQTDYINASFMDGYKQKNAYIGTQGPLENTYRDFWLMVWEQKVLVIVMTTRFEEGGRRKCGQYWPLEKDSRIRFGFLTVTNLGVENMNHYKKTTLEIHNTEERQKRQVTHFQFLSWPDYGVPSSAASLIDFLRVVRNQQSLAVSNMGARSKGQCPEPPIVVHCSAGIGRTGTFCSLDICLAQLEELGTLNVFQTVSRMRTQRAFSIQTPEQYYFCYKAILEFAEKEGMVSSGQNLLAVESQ
Sequence of Tyrosine-protein phosphatase non-receptor type 2 (Homo sapiens) (P17706 whole entry): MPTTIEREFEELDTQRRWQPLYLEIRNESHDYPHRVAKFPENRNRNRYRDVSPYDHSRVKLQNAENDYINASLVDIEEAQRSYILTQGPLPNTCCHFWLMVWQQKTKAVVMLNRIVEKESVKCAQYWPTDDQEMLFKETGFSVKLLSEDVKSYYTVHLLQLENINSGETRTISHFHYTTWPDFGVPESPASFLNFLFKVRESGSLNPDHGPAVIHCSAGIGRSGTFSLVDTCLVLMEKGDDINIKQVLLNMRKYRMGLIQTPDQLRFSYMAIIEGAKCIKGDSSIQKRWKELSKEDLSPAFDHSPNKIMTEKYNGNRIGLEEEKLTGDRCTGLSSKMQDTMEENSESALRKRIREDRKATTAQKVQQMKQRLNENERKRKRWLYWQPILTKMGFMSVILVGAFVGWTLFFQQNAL
Sequence of RAC-alpha serine/threonine-protein kinase (Mus musculus) (P31750 whole entry): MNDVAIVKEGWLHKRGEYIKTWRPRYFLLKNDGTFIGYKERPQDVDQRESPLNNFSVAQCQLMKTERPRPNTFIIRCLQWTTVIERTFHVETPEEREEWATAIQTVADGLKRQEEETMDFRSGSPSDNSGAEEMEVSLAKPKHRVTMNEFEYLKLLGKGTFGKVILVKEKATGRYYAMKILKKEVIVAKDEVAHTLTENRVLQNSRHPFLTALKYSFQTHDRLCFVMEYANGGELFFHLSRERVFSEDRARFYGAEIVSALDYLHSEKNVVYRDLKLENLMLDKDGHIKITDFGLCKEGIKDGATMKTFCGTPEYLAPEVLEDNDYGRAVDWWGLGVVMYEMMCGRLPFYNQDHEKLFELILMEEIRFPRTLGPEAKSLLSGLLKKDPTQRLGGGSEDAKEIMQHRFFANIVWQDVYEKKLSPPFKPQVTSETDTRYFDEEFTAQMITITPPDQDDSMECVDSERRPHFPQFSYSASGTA
Sequence of Dual specificity protein phosphatase 3 (Homo sapiens) (P51452 whole entry, looked up): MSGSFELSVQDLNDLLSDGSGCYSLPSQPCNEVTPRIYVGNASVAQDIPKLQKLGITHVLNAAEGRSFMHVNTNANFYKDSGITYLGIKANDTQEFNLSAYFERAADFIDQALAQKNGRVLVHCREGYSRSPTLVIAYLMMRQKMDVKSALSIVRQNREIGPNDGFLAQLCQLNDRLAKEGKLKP
Sequence of Low molecular weight protein-tyrosine phosphatase A (Mycobacterium tuberculosis) (P9WIA1 whole entry): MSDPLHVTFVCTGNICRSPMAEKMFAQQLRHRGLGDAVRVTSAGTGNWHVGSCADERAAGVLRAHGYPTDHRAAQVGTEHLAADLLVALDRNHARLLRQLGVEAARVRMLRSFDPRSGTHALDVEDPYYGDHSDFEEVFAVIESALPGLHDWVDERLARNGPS

As to `O=C(C(c1ccccc1)S(=O)(=O)O)N1CCCC2CCCCC21` (racemic), the inhibition result in experiment [1], in experiment [5], in experiment [11], in experiment [12], in experiment [14] and in experiment [15] was “inactive” in each case. Moreover, the inhibition entry (in experiment [17]; in [19]; at Laforin (Homo sapiens); in experiment [20]; in experiment [21]) was “inactive” in each case. Besides, the Ratio IC50 in experiment [2], in experiment [3], in experiment [4], in experiment [7], in experiment [8] and in [9] was greater than 10000 throughout. Also, the Ratio IC50 in experiment [10], in experiment [13] and in experiment [16] was greater than 10000 in each case. In addition, the outcome in [6] was inactive. In the experiment with RAW264.7, the inhibition entry is “Dose-dependent effect”. The compound also gave an IC50 in experiment [18] of 18 nM.
